From ChEMBL document CHEMBL3392953, “Synthesis and biological evaluation of furanoallocolchicinoids” (J Med Chem, 2015)
Calls of active or inactive are those of the source. The rule behind the calls is not given here.

Columns and labels:
[1] = system: HEK293; assay: Cytotoxicity against HEK293 cells after 72 hrs by MTT assay; format: functional, cell-based; details: Homo sapiens, HEK293, 72 h
In short: (§1)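 Cells seeded at 3x10^5 cells/mL 24 h before assay (HEK293, AsPC-1 in DMEM; Jurkat, W1308 in RPMI-1640; 10% FCS, 2-ME). Tenfold dilutions from […] to 1 nM added; untreated cells as controls. 72 h incubation, MTT 250 µg/ml added for last 6 h, formazan dissolved in DMSO, OD read. IC50 from titration curves; inhibition index = 1 − OD(treated)/OD(control).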

[2] = Cytotoxicity against mouse W1308 cells after 72 hrs by MTT assay; format: functional, cell-based; details: W1308, 72 h; in short: as §1
[3] = system: ASPC1; assay: Cytotoxicity against human AsPC1 cells after 72 hrs by MTT assay; format: functional, cell-based; details: ASPC1, 72 h; in short: as §1
[4] = system: Jurkat; assay: Cytotoxicity against human Jurkat cells after 72 hrs by MTT assay; format: functional, cell-based; in short: as §1
[5] = system: HEK293; assay: Induction of apoptosis in HEK293 cells at 200 nM after 72 hrs by propidium iodide staining based flow cytometry (reference value: 3 +/- 1%); format: functional, Homo sapiens
[6] = system: ASPC1; assay: Induction of cell cycle arrest in human AsPC1 cells assessed as G1/G2 phase ratio at 200 nM after 72 hrs by propidium iodide staining based flow cytometry (reference value: 1.9); format: functional
[7] = system: Mus musculus; assay: (§2) Toxicity in ip dosed C57BL/6 mouse measured after 24 to 48 hrs; format: organism-based; details: mouse, in vivo
In short: (§3)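 Acute toxicity: single doses given i.p. or i.v. to 6–8 wk C57BL/6 mice to determine LD100 and LD50; lethality observed 24–48 h after injection.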

[8] = as §2; format: organism-based; details: C57BL/6, mouse, in vivo; in short: as §3
[9] = system: HEK293; assay: Induction of cell cycle arrest in HEK293 cells assessed as accumulation at G1 phase at 200 nM after 72 hrs by propidium iodide staining based flow cytometry (reference value: 76 +/ 5%); format: functional, Homo sapiens
[10] = system: ASPC1; assay: Induction of apoptosis in human AsPC1 cells assessed as double nucleated cells level at 200 nM after 72 hrs by Hoechst 33342 and mitotracker red staining based confocal microscopy; format: functional, cell-based
In short: (§4)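 AsPC-1 cells grown overnight on coverslips, then cultured 72 h with compound at various concentrations in complete medium. Hoechst 33342 and MitoTracker Red added for 1 h; cells fixed in 1% paraformaldehyde, mounted in Mowiol, and examined by confocal microscopy for nuclear and mitochondrial morphology.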

[11] = system: Mus musculus; assay: Toxicity in C57BL/6 mouse assessed as interphase microtubule de-stabilizing activity by measuring influx of rhodamine in to heart at 1 mg/kg, iv co-administered with rhodamine B by fluorimetry; format: organism-based; design: dose 1 mg/kg, route intravenous; details: in vivo
In short: (§5)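 Intact mice, 6–8 wk, 3 per group; compound dissolved in DMSO at 20 mM, 4 µl diluted into 200 µl saline (1 mg/kg), mixed with 50 µl rhodamine B, single i.v. injection; controls DMSO plus rhodamine B. Killed 4 h later; organs cut, extracted in 0.3N acid in ethanol 2 h at 37 °C, centrifuged, supernatant fluorescence read with 540 nm filter.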

[12] = system: ASPC1; assay: Induction of apoptosis in human AsPC1 cells assessed as mitochondria depolarization at 200 nM after 72 hrs by Hoechst 33342 and mitotracker red staining based confocal microscopy; format: functional, cell-based; in short: as §4
[13] = system: Mus musculus; assay: Toxicity in mouse MMTV-Wnt-1 cells implanted C57BL/6 mouse assessed as induction of weight loss at 0.4 mg/kg, iv once weekly for four weeks; format: organism-based; design: dose 0.4 mg/kg, route intravenous; details: in vivo
In short: (§6)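 C57BL/6 mice, 6–8 wk, inoculated subcutaneously with Wnt-1 tumor cells in 50 µl PBS into left inguinal fat pad under anesthesia. Treatment started at day 27 in mice with palpable tumors (n=7 per group). Compound in 200 µl saline given i.v. into orbital sinus at days 27, 34, 41, 48; controls received saline. Tumors measured by caliper twice weekly, volume (W²×L)/2. Study ended day 51.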

[14] = system: ASPC1; assay: Induction of cell cycle arrest in human AsPC1 cells assessed as accumulation at G1 phase at 200 nM after 72 hrs by propidium iodide staining based flow cytometry (reference value: 65 +/ 3%); format: functional
[15] = Induction of cell cycle arrest in mouse W1308 cells assessed as accumulation at G2/M phase at 200 nM after 72 hrs by propidium iodide staining based flow cytometry (reference value: 56 +/ 1%); format: functional
[16] = system: Jurkat; assay: Induction of cell cycle arrest in human Jurkat cells assessed as accumulation at G2/M phase at 200 nM after 72 hrs by propidium iodide staining based flow cytometry (reference value: 27 +/ 2%); format: functional
[17] = system: ASPC1; assay: Induction of apoptosis in human AsPC1 cells assessed as apoptotic body formation at 200 nM after 72 hrs by Hoechst 33342 and mitotracker red staining based confocal microscopy; format: functional, cell-based; in short: as §4
[18] = system: Jurkat; assay: Induction of cell cycle arrest in human Jurkat cells assessed as accumulation at G1 phase at 200 nM after 72 hrs by propidium iodide staining based flow cytometry (reference value: 72 +/ 4%); format: functional
[19] = system: HEK293; assay: Growth inhibition of HEK293 cells at 100 uM after 72 hrs by MTT assay; format: functional; details: Homo sapiens, HEK293, 72 h; read-out: GI
[20] = Induction of cell cycle arrest in mouse W1308 cells assessed as accumulation at G1 phase at 200 nM after 72 hrs by propidium iodide staining based flow cytometry (reference value: 43 +/ 2%); format: functional
[21] = Induction of apoptosis in mouse W1308 cells assessed as apoptotic cells level at 200 nM after 48 hrs by 3,3'-dihexyloxacarbocyanine iodide and propidium iodide staining based flow cytometry (reference value: 11%); format: functional
[22] = system: HEK293; assay: Induction of cell cycle arrest in HEK293 cells assessed as G1/G2 phase ratio at 200 nM after 72 hrs by propidium iodide staining based flow cytometry (reference value: 3.6); format: functional, Homo sapiens
[23] = system: Mus musculus; assay: Toxicity in mouse MMTV-Wnt-1 cells implanted C57BL/6 mouse assessed as induction of neurological symptoms at 0.4 mg/kg, iv once weekly for four weeks; format: organism-based; design: dose 0.4 mg/kg, route intravenous; details: in vivo; in short: as §6
[24] = system: Jurkat; assay: Induction of cell cycle arrest in human Jurkat cells assessed as G1/G2 phas e-ratio at 200 nM after 72 hrs by propidium iodide staining based flow cytometry (reference value: 2.7); format: functional
[25] = system: Jurkat; assay: Growth inhibition of human Jurkat cells at 100 uM after 72 hrs by MTT assay; format: functional; details: read-out: GI
[26] = system: ASPC1; assay: Induction of apoptosis in human AsPC1 cells at 200 nM after 72 hrs by propidium iodide staining based flow cytometry (reference value: 2.2 +/ 0.1%); format: functional
[27] = Induction of apoptosis in mouse W1308 cells 200 nM after 72 hrs by propidium iodide staining based flow cytometry (reference value: 0.3 +/ 0.1); format: functional
[28] = Reduction in blood-brain barrier permeability in […]; format: ADME, tissue-based, C57BL/6, Endothelial cell; design: scale not given: the % may be the effect or the level left; details: mouse; in short: as §5
[29] = system: ASPC1; assay: Induction of apoptosis in human AsPC1 cells assessed as cell fractionation level at 200 nM after 72 hrs by Hoechst 33342 and mitotracker red staining based confocal microscopy; format: functional; in short: as §4
[30] = system: ASPC1; assay: Induction of cell cycle arrest in human AsPC1 cells assessed as accumulation at G2/M phase at 200 nM after 72 hrs by propidium iodide staining based flow cytometry (reference value: 34 +/ 3%); format: functional
[31] = Growth inhibition of mouse W1308 cells at 100 uM after 72 hrs by MTT assay; format: functional; details: W1308, 72 h, read-out: GI
[32] = Inhibition of lamb brain tubulin polymerization assessed as reduction in microtubule assembly by spectrophotometry; design: species or system Ovis aries
In short: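 Tubulin purified from lamb brain by ammonium sulfate fractionation and ion-exchange chromatography. Assembly in 20 mM sodium phosphate, 1 mM EGTA, 10 mM MgCl2, 3.4 M glycerol, 1 mM GTP, pH 6.5, started by warming to 37 °C; turbidity followed at 350 nm over time. Inhibition plotted against ligand:tubulin molar ratio.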

[33] = system: HEK293; assay: Induction of cell cycle arrest in HEK293 cells assessed as accumulation at G2/M phase at 200 nM after 72 hrs by propidium iodide staining based flow cytometry (reference value: 21 +/- 2%); format: functional, Homo sapiens
[34] = system: ASPC1; assay: Induction of apoptosis in human AsPC1 cells assessed as mitochondria enlargement at 200 nM after 72 hrs by Hoechst 33342 and mitotracker red staining based confocal microscopy; format: functional, cell-based; in short: as §4
[35] = system: Mus musculus; assay: Antitumor activity against mouse MMTV-Wnt-1 cells implanted in C57BL/6 mouse assessed as reduction in tumor volume at 0.4 mg/kg, iv once weekly for four weeks; format: functional, organism-based; design: dose 0.4 mg/kg; in short: as §6
[36] = system: Mus musculus; assay: Toxicity in C57BL/6 mouse assessed as interphase microtubule de-stabilizing activity by measuring leakage of rhodamine through the gut at 1 mg/kg, iv co-administered with rhodamine B by fluorimetry; format: organism-based; design: dose 1 mg/kg, route intravenous; details: in vivo; in short: as §5
[37] = system: ASPC1; assay: Growth inhibition of human AsPC1 cells at 100 uM after 72 hrs by MTT assay; format: functional; details: ASPC1, 72 h, read-out: GI
[38] = Induction of cell cycle arrest in mouse W1308 cells assessed as G1/G2 phase ratio at 200 nM after 72 hrs by propidium iodide staining based flow cytometry (reference value: 0.8); format: functional
[39] = system: Mus musculus; assay: Toxicity in C57BL/6 mouse assessed as interphase microtubule de-stabilizing activity by measuring influx of rhodamine in to spleen at 1 mg/kg, iv co-administered with rhodamine B by fluorimetry; format: organism-based; design: dose 1 mg/kg, route intravenous; details: in vivo; in short: as §5
[40] = system: Mus musculus; assay: Toxicity in mouse MMTV-Wnt-1 cells implanted C57BL/6 mouse assessed as induction of behavior changes at 0.4 mg/kg, iv once weekly for four weeks; format: organism-based; design: dose 0.4 mg/kg, route intravenous; details: in vivo; in short: as §6
[41] = Induction of apoptosis in mouse W1308 cells assessed as pre-apoptotic cells level at 200 nM after 48 hrs by 3,3'-dihexyloxacarbocyanine iodide and propidium iodide staining based flow cytometry (reference value: 17%); format: functional
[42] = system: Mus musculus; assay: (§7) Toxicity in iv dosed C57BL/6 mouse measured after 24 to 48 hrs; format: organism-based; details: mouse, in vivo; in short: as §3
[43] = as §7; format: organism-based; details: C57BL/6, mouse, in vivo; in short: as §3
[44] = system: Jurkat; assay: Induction of apoptosis in human Jurkat cells at 200 nM after 72 hrs by propidium iodide staining based flow cytometry (reference value: 0.9 +/ 0.2%); format: functional

For CCN(CC)Cc1cc2cc3c(cc2o1)[C@@H](NC(C)=O)CCc1cc(OC)c(OC)c(OC)c1-3, the IC50 [1] was > 100 µM, the IC50 [2] was > 100 µM and the IC50 [3] was 20 µM. For the same molecule, the IC50 [4] was > 100 µM.
With COC(=O)CCCCCCCCc1cc2cc3c(cc2o1)[C@@H](NC(C)=O)CCc1cc(OC)c(OC)c(OC)c1-3 the IC50 [1] was > 100 µM, the IC50 [2] was > 100 µM and the IC50 [3] was > 100 µM. The IC50 [4] was > 100 µM.
COc1cc2c(c(OC)c1OC)-c1cc3cc(CO)oc3cc1[C@@H](NC(C)=O)CC2 gave an Activity [5] of 6%, a Ratio [6] of 0.7 and an LD100 [7] of 0.8 mg/kg. For the same molecule, the LD50 [8] was 0.3 mg/kg, the Activity [9] was 22% and the Activity [10] was “Active”. For the same molecule, the Activity [11] was “Toxic”, the Activity [12] was “Active” and the Activity [13] was “Non-toxic”. The Activity [14] was 27%, the Activity [15] was 80% and the IC50 [1] was < 0.02 µM. For the same molecule, the Activity [16] was 62%, the Activity [17] was “Active” and the Activity [18] was 34%. It also gave an inhibition of growth at 100 µM [19] of 60%, an Activity [20] of 18% and an Activity [21] of 11%. The Ratio [22] was 0.3, the Activity [23] was “Non-toxic” and the IC50 [2] was < 0.02 µM. For the same molecule, the Ratio [24] was 0.6, the inhibition of growth at 100 µM [25] was 60% and the Activity [26] was 1.2%. For the same molecule, the Activity [27] was 2.3%, the Activity [28] was 40% and the Activity [29] was “Active”. For the same molecule, the Activity [30] was 72%, the inhibition of growth at 100 µM [31] was 60% and the IC50 [32] was 0.08 molar ratio. The Activity [33] was 72%, the Activity [34] was “Active” and the “growth inhibition (GI)” value [35] was “Active”. The Activity [36] was “Toxic”, the inhibition of growth at 100 µM [37] was 60% and the Ratio [38] was 0.2. For the same molecule, the Activity [39] was “Toxic”, the IC50 [3] was < 0.05 µM and the Activity [40] was “Non-toxic”. The Activity [41] was 14%, the LD100 [42] was 2 mg/kg and the LD50 [43] was 0.8 mg/kg. The IC50 [4] was < 0.02 µM and the Activity [44] was 2.2%.
